Rows were chosen to be rich in hits. Some 3.1% of all compounds tested hit in one or more screens of this group.
KCNK9 block – blocks the human KCNK9 two-pore domain potassium channel | HEK293 KCNK9, FluxOR thallium flux fluorescence; hits give low values | Q9NPC2 | hit rate 1.2% among 310,000 | B-score at 10 µM;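 active = ratio B-score over 3 SD below the library mean, with starting fluorescence within 5 SD of its mean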;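 also: negative B-score means less thallium flux so channel inhibition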
Target sequence (Q9NPC2 whole entry, looked up, the tested form may be a part): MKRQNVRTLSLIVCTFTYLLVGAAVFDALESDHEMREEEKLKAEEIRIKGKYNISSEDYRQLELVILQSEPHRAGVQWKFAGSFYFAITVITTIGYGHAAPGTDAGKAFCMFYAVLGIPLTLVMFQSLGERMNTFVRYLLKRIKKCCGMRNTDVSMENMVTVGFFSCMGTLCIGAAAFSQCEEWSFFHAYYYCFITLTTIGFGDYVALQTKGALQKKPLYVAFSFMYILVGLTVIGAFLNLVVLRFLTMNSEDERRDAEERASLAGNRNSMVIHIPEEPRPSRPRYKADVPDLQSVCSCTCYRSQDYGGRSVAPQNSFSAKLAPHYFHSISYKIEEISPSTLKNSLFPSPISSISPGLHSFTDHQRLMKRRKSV
KCNQ1 block – human KCNQ1 channel inhibition | CHO-K1 KCNQ1, FluxOR thallium flux fluorescence; hits give high values | P51787 | B-score at 10 µM | AID 2642 | hit rate 1.3% among 310,000;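 active = compounds whose thallium flux B-score, printed positive for inhibition, exceeds three library SD while starting fluorescence stays within three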;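 also: channel opened by potassium depolarization with thallium stimulus after 20 min compound exposure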
KCNK3 inh – human KCNK3 channel inhibition, primary screen; O14649; CHO-KCNK3 thallium flux, FluxOR fluorescence; hits give low values; B-score at 10 µM; hit rate 0.84% among 340,000; AID 602410;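 active = B-score under library mean minus 4 SD, starting fluorescence ratio at most library mean plus 5 SD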;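 also: more negative B-score means stronger inhibition of thallium flux through KCNK3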
hERG protect – compounds protecting human hERG from proarrhythmic drug block. CHO-hERG, FluxOR thallium flux, dofetilide IC70 present. Q12809. AID 1511. activation (rescue from dofetilide block), less the hit threshold, % at 10 µM. hit rate 0.51% among 310,000;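 active = activation above the mean of controls blocked by dofetilide plus 5 SD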;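 also: thallium influx through hERG after potassium depolarization seen as dye fluorescence rise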
KCNQ1 pot – potentiators or activators of human KCNQ1 potassium channel; P51787; CHO-K1 KCNQ1, thallium flux FluxOR fluorescence; hits give high values; B-score at 10 µM; hit rate 0.35% among 310,000; AID 2648;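 active = fluorescence ratio B-score, a plate-corrected score, at least three library SD, with initial intensity B-score within 5 SD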
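Assay system: CHO-K1 cells stably expressing KCNQ1. Medium: assay buffer for compound exposure, DMSO matched across wells. Timing: 37 °C overnight plating, 90-min dark dye load, 20-min compound pretreatment. Signal: kinetic FluxOR fluorescence, 10 s baseline plus 110 s post-stimulus.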
Large screens that a line does not name were inactive.

NC(=O)c1ccccc1N/C=C/C(=O)c1ccccc1	none
OC(CNCC(c1ccc(Cl)cc1Cl)c1c[nH]c2ccccc12)c1ccccc1 (centres undefined)	hERG protect 39.9
Nc1nonc1-n1nnc(C(=O)N/N=C/c2ccc(Cl)cc2Cl)c1CN1CCCC1	none
CN(CC(=O)Nc1ccc(Br)cc1)Cc1ccccc1	KCNK9 block -6.81
CCOc1ccccc1C(=O)Nc1ccccc1O	KCNK9 block -6.7
Cc1ncc(CO)c(/C=N/NC(=O)c2ccc(O)cc2)c1O	none
CCOc1ccc(NC(=S)NNC(=O)c2ccc(Br)cc2)cc1	KCNQ1 block 6
COc1ccc(NS(=O)(=O)c2ccc3ccccc3c2)c2ncccc12	hERG protect 5.7, KCNQ1 pot 11
O=C1c2ccccc2-c2onc3ccc(N4CCCC4)c1c23	none
C=CCn1c(=NC(=O)C2COc3ccccc3O2)sc2cccc(OC)c21 (centres undefined)	KCNK9 block -7.4
Cc1cccc(C(=O)NC(=S)NNC(=O)c2ccc(Cl)cc2)c1	hERG protect 9.1
CCNc1ccc(C(=O)N/N=C/c2c(C)nn(-c3ccccc3)c2N2CCCC2)cc1[N+](=O)[O-]	KCNQ1 block 6
CC(C)N(C(C)C)S(=O)(=O)c1ccc(Cl)nc1	none
CCOC(=O)C1=NN(C(=O)c2ccco2)C2(CC2)C1	none
COc1ccc(Br)cc1/C=N/N1CCN(Cc2ccccc2Cl)CC1	KCNQ1 block 8
CC(O)C(NS(=O)(=O)c1ccc(Cl)cc1)C(=O)OCC(=O)c1ccc2c(c1)NC(=O)CO2 (centres undefined)	none (no result: KCNK9 block, KCNQ1 block, hERG protect, KCNQ1 pot)
CCCOP(=O)(OCCC)C(Nc1ccc(C(=O)O)cc1)c1ccccc1 (centres undefined)	none
COc1ccc(/C=N/N(Cc2ccccc2)c2ccccc2)cc1O	KCNQ1 block 6
Cc1ccc(NC(=S)Nc2ccc(Cl)c(Cl)c2)c(OC(F)F)c1	KCNQ1 block 9
CC(=O)c1ccc(NC(=S)Nc2ccn(Cc3ccc(Br)cc3)n2)cc1	none
CCOc1cccc(CN2CCCC(N3CCN(c4cccc(Cl)c4)CC3)C2)c1O (centres undefined)	none
CCOC(=O)SC1=N/C(=C\c2ccc(N(C)C)cc2)C(=O)S1	KCNQ1 pot 8
Cc1ccn2c(/C=N/OCc3ccc(F)cc3)c(-c3ccc(Cl)cc3)nc2c1	KCNK9 block -7.41
COc1ccccc1C(=O)NC(=O)CSc1ccc(C)c(C)c1	none (no result: KCNK9 block, KCNQ1 block, hERG protect, KCNQ1 pot)
O=C(Nc1cc(Sc2ccccn2)cc([N+](=O)[O-])c1)c1ccc(Cl)cc1	none
N/C(=N\O)c1ccc(NC(=O)c2cccs2)cc1	hERG protect 46
COc1cc(-c2csc(CCn3nc(C)cc3C)n2)cc(OC)c1OC	KCNK9 block -6.7
CC1CCC(NC(=O)c2cc3ccccc3cc2O)CC1 (centres undefined)	KCNK3 inh -11 (no result: KCNK9 block, KCNQ1 block, hERG protect, KCNQ1 pot)
Cc1ccc2[nH]cc(CCNC(=O)C3CCCO3)c2c1 (centres undefined)	none
O=C(Nc1cccc(-c2nc3ccccc3s2)c1)c1cc(-n2cnnc2)ccc1Cl	KCNQ1 block 6
Nc1nonc1-n1nnc(C(=O)N/N=C/c2cccc(Cl)c2Cl)c1CN1CCCC1	hERG protect 40.5
Cc1c(C(N)=O)c(-c2ccccc2)nn1-c1ccccc1	none
O=C(NNS(=O)(=O)c1ccc([N+](=O)[O-])cc1)c1ccc2ccccc2c1O	KCNQ1 block 7
CCOc1ccccc1NC1=C(Cl)C(=O)N(c2ccccc2)C1=O	KCNQ1 pot 13
COc1ccc(Nc2nnc(SCc3cn4c(C)cccc4n3)s2)cc1	none
NC(=O)c1ccccc1NC(=O)COc1ccc2c(c1)OCO2	none
CC(=O)Nc1ccc(S(=O)(=O)N2CCC(C(=O)O)CC2)cc1	KCNQ1 pot 10
COCCCNC(=S)NNC(=S)Nc1cccc(Cl)c1	KCNQ1 block 6
CCOC(=O)c1c(NC(=O)CSc2nnc(-c3ccc(C)cc3)o2)sc(C(C)=O)c1C	KCNK3 inh -10.1 (no result: KCNK9 block, KCNQ1 block, hERG protect, KCNQ1 pot)
CC(C)c1nnc(SCC(=O)NC2CCCCC2)n1C	none
CCN(Cc1ccncc1)C(=O)c1cc(COc2ccc(OC)cc2Cl)on1	none

Compound activity from PubChem.
